From ChEMBL document CHEMBL1129955, “Structure-activity relationships of alkyl- and alkoxy-substituted 1,4-dihydroquinoxaline-2,3-diones: potent and systemically active antagonists for the glycine site of the NMDA receptor” (J Med Chem, 1997)

Columns and labels:
[1] = target: Glutamate receptor ionotropic, NMDA 1 (Rattus norvegicus, UniProt P35439); test: Potency for the N-methyl-D-aspartate glutamate receptor 1 glycine site by displacement of [3H]5,7-dichlorokynurenic acid (DCKA) binding in rat brain cortical membranes.; type: cell membranes, Membrane
[2] = Partition coefficient (logP); type: physicochemical; details: octanol/water
Mus musculus = species: Mus musculus; test: Anticonvulsant activity was measured by mouse maximal electroshock (MES) assay.; type: functional
Method in brief: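 Mice; compounds dissolved in 0.05 M Tris, given iv; tested at peak activity 2 min after injection (one compound with slower onset tested at 15 min). Maximal electroshock seizure protection scored; ED50 by Litchfield and Wilcoxon analysis.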

[3] = Selectivity index for the inhibition of NMDA receptors was estimated by dividing Kb AMPA by Kb NMDA
[4] = target: T1, Glutamate receptor ionotropic, AMPA (Rattus norvegicus) (UniProt P19491+P19492+P19493+P19490); test: Dissociation constant(Kb) for Ionotropic glutamate receptor AMPA as inhibition of currents activated by 10 uM AMPA in Xenopus oocytes expressing rat cerebral cortex poly(A)+ RNA; type: functional, cell-based; details: Oocyte
[5] = target: T1, Glutamate receptor ionotropic, AMPA (Rattus norvegicus); test: Dissociation constant(Kb) for Ionotropic glutamate receptor AMPA was determined from inhibition of currents activated by 10(uM) AMPA in Xenopus oocytes expressing rat cerebral cortex poly(A)+ RNA; type: functional, cell-based; details: Oocyte

| Compound | IC50 [1] [nM] | further results |
| --- | --- | --- |
| Cc1c(C#N)cc2[nH]c(=O)c(=O)[nH]c2c1[N+](=O)[O-] | 73 | – |
| COc1cc2nc(O)c(O)nc2cc1Br | 1000 | – |
| CCc1c(Cl)cc2nc(O)c(O)nc2c1[N+](=O)[O-] | 130 | – |
| Cc1cc([N+](=O)[O-])c2[nH]c(=O)c(=O)[nH]c2c1 | 9300 | – |
| O=c1[nH]c2cc(Cl)c(Cl)c([N+](=O)[O-])c2[nH]c1=O [LICOSTINEL] | 5.9 | logP [2]: 0.21; ED50 (Mus musculus): 4 mg/kg |
| Cc1cc2nc(O)c(O)nc2c([N+](=O)[O-])c1C | 29 | Selectivity index [3]: 79; Kb [4]: 3100 nM; logP [2]: 0.58; ED50 (Mus musculus): 2.6 mg/kg |
| O=c1[nH]c2cc3ccccc3cc2[nH]c1=O | 16000 | – |
| COc1c(F)cc2[nH]c(=O)c(=O)[nH]c2c1[N+](=O)[O-] | 1900 | – |
| COc1cc2[nH]c(=O)c(=O)[nH]c2cc1OC | 17000 | – |
| CCc1cc2[nH]c(=O)c(=O)[nH]c2cc1Cl | 1400 | – |
| Cc1cc2nc(O)c(O)nc2c([N+](=O)[O-])c1Cl | 45 | logP [2]: 0.44; ED50 (Mus musculus): 1.9 mg/kg |
| Cc1c(F)cc2nc(O)c(O)nc2c1[N+](=O)[O-] | 95 | logP [2]: 0.08; ED50 (Mus musculus): 1.8 mg/kg |
| Cc1cc2[nH]c(=O)c(=O)[nH]c2cc1C | 3300 | – |
| Cc1c(Cl)cc2nc(O)c(O)nc2c1[N+](=O)[O-] | – | Selectivity index [3]: 440; Kb [4]: 3500 nM; ED50 (Mus musculus): 1.2 mg/kg |
| CCSc1c(Cl)cc2nc(O)c(O)nc2c1[N+](=O)[O-] | 640 | – |
| COc1cc2[nH]c(=O)c(=O)[nH]c2c(OC(C)=O)c1OC | 53000 | – |
| COc1cc2[nH]c(=O)c(=O)[nH]c2c(O)c1OC | 17000 | – |
| Cc1cc2nc(O)c(O)nc2cc1Cl | 780 | – |
| CCCCOc1c(F)cc2nc(O)c(O)nc2c1[N+](=O)[O-] | 4300 | – |
| CCOc1c(F)cc2nc(O)c(O)nc2c1[N+](=O)[O-] | 3600 | – |

| Compound | IC50 [1] [nM] | further results |
| --- | --- | --- |
| CCc1cc2[nH]c(=O)c(=O)[nH]c2c([N+](=O)[O-])c1CC | 160 | – |
| O=c1[nH]c2cc3c(c([N+](=O)[O-])c2[nH]c1=O)CCC3 | 3100 | – |
| O=[N+]([O-])c1c(OCCCc2ccccc2)c(F)cc2nc(O)c(O)nc12 | 4000 | – |
| O=[N+]([O-])c1c2c(cc3nc(O)c(O)nc13)CCC2 | – | Selectivity index [3]: 20; Kb [5]: 17000 nM |
| CCc1cc2[nH]c(=O)c(=O)[nH]c2cc1CC | 1800 | – |
| Cc1c(C#N)cc2nc(O)c(O)nc2c1[N+](=O)[O-] | – | Selectivity index [3]: 20; Kb [5]: 590 nM |
| CCc1cc2nc(O)c(O)nc2c([N+](=O)[O-])c1Cl | 29 | logP [2]: 0.92; ED50 (Mus musculus): 4.5 mg/kg |
| Cc1c(Cl)cc2nc(O)c(O)nc2c1N | 150 | – |
| N#Cc1cc([N+](=O)[O-])c2[nH]c(=O)c(=O)[nH]c2c1 | 2800 | – |
| O=[N+]([O-])c1c(Br)c(Br)cc2nc(O)c(O)nc12 | 20 | logP [2]: 0.74; ED50 (Mus musculus): 7.3 mg/kg |
| COc1c(Cl)cc2[nH]c(=O)c(=O)[nH]c2c1[N+](=O)[O-] | 150 | – |
| Oc1nc2cc3c(cc2nc1O)OCO3 | > 100000 | – |
| Oc1cc2nc(O)c(O)nc2cc1O | > 100000 | – |
| Cc1c(Cl)cc2[nH]c(=O)c(=O)[nH]c2c1[N+](=O)[O-] | 4.7 | logP [2]: 0.49 |
| Cc1c(Br)cc2nc(O)c(O)nc2c1[N+](=O)[O-] | 8.7 | logP [2]: 0.61; ED50 (Mus musculus): 2 mg/kg |
| CCc1cc2nc(O)c(O)nc2c([N+](=O)[O-])c1Br | 82 | logP [2]: 1.04; ED50 (Mus musculus): 11 mg/kg |
| Nc1c(F)cc2nc(O)c(O)nc2c1[N+](=O)[O-] | 11000 | – |
| Oc1nc2cc3c(cc2nc1O)CCC3 | 15000 | – |
| COc1c(Br)cc2[nH]c(=O)c(=O)[nH]c2c1[N+](=O)[O-] | 64 | – |
